Measured values as given in ChEMBL document CHEMBL2390836, “Synthesis and antitumor activities of naturally occurring oleanolic acid triterpenoid saponins and their derivatives” (Eur J Med Chem, 2013).

Columns and labels:
Assay type in all cases: functional, cell-based
A549 = experiment: Cytotoxicity against human A549 cells after 72 hrs by sulforhodamine B assay; conditions: A549, 72 h
Procedure, shortened: (§1)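 Cells seeded in 96-well plates and exposed in triplicate to a concentration gradient at 37 °C for 72 h. Total protein staining with sulforhodamine B was the read-out. IC50 was calculated by the Logit method from at least three independent experiments.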

HL-60 = experiment: Cytotoxicity against human HL60 cells after 72 hrs by MTT assay; conditions: HL-60, 72 h
Procedure, shortened: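 HL-60 human promyelocytic leukemia cells were plated in 96 wells and treated in triplicate with graded concentrations at 37 °C for 72 h. Viability was read by MTT reduction. IC50 was obtained by the Logit method from at least three independent experiments.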

A-375 = experiment: Cytotoxicity against human A375 cells after 72 hrs by sulforhodamine B assay; conditions: A-375, 72 h; procedure, shortened: as §1

Row | Compound | IC50 (A549) [µM] | IC50 (HL-60) [µM] | IC50 (A-375) [µM]
1 | C[C@@H]1O[C@@H](O[C@@H]2[C@@H](O)[C@H](O[C@H]3CC[C@]4(C)[C@H]5CC=C6[C@@H]7CC(C)(C)CC[C@]7(C(=O)O)CC[C@@]6(C)[C@]5(C)CC[C@H]4C3(C)C)O[C@H](CO)[C@H]2O)[C@H](O)[C@H](O)[C@H]1O | > 20 | > 20 | > 20
2 | CC1(C)CC[C@]2(C(=O)O)CC[C@]3(C)C(=CC[C@@H]4[C@@]5(C)CC[C@H](O[C@@H]6O[C@H](CO)[C@H](O)[C@H](O)[C@H]6O[C@@H]6O[C@H](CO)[C@@H](O)[C@H](O)[C@H]6O)C(C)(C)[C@@H]5CC[C@]43C)[C@@H]2C1 | 17.9 | 10.1 | 9.7
3 | C[C@@H]1O[C@@H](O[C@H]2[C@H](O[C@H]3CC[C@]4(C)[C@H]5CC=C6[C@@H]7CC(C)(C)CC[C@]7(C(=O)O)CC[C@@]6(C)[C@]5(C)CC[C@H]4C3(C)C)OC[C@@H](O)[C@@H]2O)[C@H](O)[C@H](O[C@@H]2OC[C@@H](O)[C@H](O)[C@H]2O)[C@H]1O | 11.5 | 4.5 | 6.3
4 | C[C@@H]1O[C@@H](O[C@H]2[C@H](O[C@H]3CC[C@]4(C)[C@H]5CC=C6[C@@H]7CC(C)(C)CC[C@]7(C(=O)O)CC[C@@]6(C)[C@]5(C)CC[C@H]4C3(C)C)OC[C@H](O)[C@@H]2O)[C@H](O)[C@H](O[C@@H]2OC[C@@H](O)[C@H](O)[C@H]2O)[C@H]1O | 15.4 | 3.4 | 8.9
5 | C[C@@H]1O[C@@H](O[C@H]2[C@H](O[C@H]3CC[C@]4(C)[C@H]5CC=C6[C@@H]7CC(C)(C)CC[C@]7(C(=O)O)CC[C@@]6(C)[C@]5(C)CC[C@H]4C3(C)C)O[C@H](CO)[C@@H](O)[C@@H]2O[C@@H]2O[C@@H](C)[C@H](O)[C@@H](O)[C@H]2O)[C@H](O)[C@H](O)[C@H]1O | > 20 | > 20 | > 20
